Sampled rows, rich in hits. Any-hit rate of the full collection: about 2.2%.
APJ ag: APJ receptor agonism; P35414; activation, % at 20 µM; 0.11% of 330,000 active; CHO-K1 APJ PathHunter beta-arrestin, luminescence; 0% DMSO wells, 100% apelin;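 active = activation more than six SD over the plate average, tested at 20 µM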;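 also: 0% = DMSO alone and 100% = apelin-13 at 10 nM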
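Assay system: CHO-K1 APJ beta-arrestin complementation cell line / Compound: single test compound dose, 20 µM final, 1% DMSO / Times: overnight seeding, 90 min compound at 25 °C, 1 h detection / Technique: beta-gal luminescence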
EBI2 block: blocks human EBI2 receptor beta-arrestin signaling. EBI2 beta-arrestin recruitment, luminescence, 7a,25-OHC stimulated. inhibition, % at 5 µM. 0.81% of 360,000 active. AID 651636; in the data active = inhibition above about 38%;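 also: enzyme fragment complementation signal reports receptor beta-arrestin coupling in cells; 0% = agonist plus DMSO wells and 100% = wells without agonist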
Target sequence (P32249 whole entry, looked up, the tested form may be a part): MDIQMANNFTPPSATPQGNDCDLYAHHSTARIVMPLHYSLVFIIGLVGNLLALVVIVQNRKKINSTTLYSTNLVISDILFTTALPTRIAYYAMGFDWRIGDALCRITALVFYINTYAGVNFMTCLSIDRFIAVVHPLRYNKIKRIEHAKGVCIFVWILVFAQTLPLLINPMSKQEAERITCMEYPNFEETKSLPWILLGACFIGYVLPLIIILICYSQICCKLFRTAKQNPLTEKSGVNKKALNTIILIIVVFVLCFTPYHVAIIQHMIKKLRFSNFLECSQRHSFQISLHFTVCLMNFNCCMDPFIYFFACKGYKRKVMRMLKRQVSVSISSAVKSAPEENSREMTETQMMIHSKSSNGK
CCR6 antag: CCR6 (human) receptor antagonism; P51684; 0.49% of 340,000 active; CHO-K1 CCR6 PathHunter beta-arrestin, luminescence, CCL20-stimulated; inhibition, % at 20 µM; AID 493098;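 active = compounds whose inhibition of the agonist-driven luminescence signal at 20 µM reaches about 50%, limit read from the data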;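 also: cells stimulated with CCL20 at 14 nM final; plate controls were DMSO with CCL20 for no effect and DMSO without agonist for full effect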
CXCR6 inh: blocks human CXCR6 beta-arrestin recruitment; CHO-K1 PathHunter CXCR6 beta-arrestin, luminescence; inhibition, % at 20 µM; 0.36% of 360,000 active; in the data active = inhibition above about 34%, passing the limit was not always enough;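 also: antagonist mode with CXCL16 agonist at 10 nM final; 0% = 10 nM CXCL16 with DMSO and 100% = unstimulated wells without agonist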
APJ antag: APJ receptor antagonism; inhibition, % at 20 µM; CHO-K1 APJ beta-arrestin complementation, luminescence; AID 2521; 0.32% of 330,000 active; P35414;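 active = inhibition above about 40% at 20 µM, limit read from the data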;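 also: cells challenged with 10 nM apelin-13 agonist together with compound; plate controls were apelin-13 plus DMSO wells for no effect and DMSO wells lacking apelin-13 for full effect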
HTR2A ag: mouse HTR2A agonism via beta-arrestin recruitment. CHO-K1 mHTR2A beta-arrestin complementation, luminescence; percent of 30 µM serotonin response. P35363. 0.66% of 360,000 active. activation, % at 7.6 µM;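 active = activation above a run cutoff, the mean activation of all tested compounds plus 3 SD, cut at about 14% in these data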;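 also: 0% = plate median of compound wells and 100% = 30 µM serotonin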
An asterisk follows results filed as active; / = not tested or not shown; ! = not active in a repeat.

SMILES	APJ ag	EBI2 block	CCR6 antag	CXCR6 inh	APJ antag	HTR2A ag
Oc1c(Cl)cc(CN2CCCCC2)c2cccnc12	-8.3	4.8	/	49.3*	24.6	-2.7
CC(C)C[C@H](N)c1nnc(S(=O)(=O)Cc2ccc(F)cc2)o1	-0.8	-8.6	34.9	42.4*	13.9	-3.7
CCN(CC)c1ccc(C(=O)O)cc1	0.0	-3.4	18.3	-8.9	-4.2	-1.9
CCc1ccc(Nc2ccc3nonc3c2[N+](=O)[O-])cc1	1.5	2.3	-2.1	-1.1	0.2	3.7
c1ccc(CN2CCN(c3ncnc4c3[nH]c3ccccc34)CC2)cc1	10.5	-9.1	-8.5	-14.0	-15.6	23.8*
CN1CCN(C2=C(Cl)C(=O)N(c3ccc(Cl)cc3)C2=O)CC1	-4.3	7.0	7.0	-3.2	-4.1	15.5*
Cc1[nH]n(-c2ccccc2)c(=O)c1C=Nc1cccc2cccnc12	-13.1	95.7*	52.3*	53.9*	94.2*	-9.5
CC(C)S(=O)(=O)NC(=O)C1(C)CCN1C(=O)Cc1ccccc1 (centres undefined)	/	-4.6	/	-3.8	/	-3.1
Oc1c(Cl)cc(Cl)c2cccnc12	/	10.9	62.9*	49.4*	/	0.7
Cc1cccc(C)c1NC(=O)C(c1ccncc1)N1CCN(CCN(C)C)CC1 (centres undefined)	/	-0.2	/	/	/	2.5
O=C1ON=C(c2ccccc2)/C1=C/c1ccccc1	3.5	-5.1	8.5	-2.1	5.1	2.7
O=C(CCC(=O)Nc1ccccc1Cl)N/N=C/c1c[nH]c2ccccc12	-0.5	-5.1	2.9	-15.7	-8.3	22.0*
Clc1cccc(-c2nc3c4ccccc4ccn3c2CC2CCCCC2)c1	/	-2.6	/	-0.3	/	-0.3
O=C(CCN1CCN(c2ccccc2)CC1)Nc1ccc2c(c1)OCO2	-2.7	10.7	14.6	-8.1	11.7	12.6
CCCCCCCCCCCCCCCCn1cc[n+](C)c1	-1.9	-7.2	56.6*!	16.5	22.2	-6.2
COc1ccc(-c2c(C)[nH]n3c(=O)c(Cc4ccccc4)c(C)nc23)cc1OC	-0.7	2.9	23.7	6.8	15.7	-4.7
O=C(/C(=C/c1ccc(Cl)cc1)c1nc2ccccc2[nH]1)c1ccccc1	-1.1	50.3*	17.8	11.5	14.6	-7.3
O=C(Cn1cccc1C(=O)c1ccccc1)NCCc1ccccc1	-4.4	7.3	11.6	0.7	14.0	-5.0
Cc1ccc(OCC(=O)NNC(=S)NC(=O)C(C)(C)C)c(Br)c1	-5.3	6.3	58.8*	37.7	9.9	1.3
CCOc1cc(/C=N/Nc2cc(C)nc(-n3nc(C)cc3C)n2)ccc1O	-15.5	97.5*	116.4*	110.1*	106.2*	-36.8
Cc1cc(NCCCn2ccnc2)n2ncc(-c3ccc(Cl)cc3)c2n1	2.1	45.4*	-3.9	-6.5	-10.7	-6.5
Cc1ccc(C(=O)c2c(C)oc3c2C(=O)C(=O)c2ccccc2-3)cc1	13.6*	-21.6	71.6*	32.4	-23.2	2.5
Cc1[nH]n(-c2ccccc2)c(=O)c1/C=N/N1C(=O)c2cccc3cccc(c23)C1=O	-4.7	1.8	73.5*	52.5*	18.1	-0.8
CCN(CC(=O)NCc1ccc(Cl)cc1)C(=O)/C=C/c1ccc(Cl)c([N+](=O)[O-])c1	4.4	21.1	16.9	11.1	-23.0	1.4
OC(c1ccc(F)c(F)c1)c1nc(-c2ccc3ccccc3c2)cs1 (centres undefined)	/	3.9	/	-17.5	/	1.8
O=[N+]([O-])c1ccc(O)c(/C=N/Nc2ccccn2)c1	/	63.6*	61.0*	21.5	/	1.5
COc1ccc(NC(=O)N(C)C[C@H]2Oc3c(NC(=O)Nc4ccc(C(F)(F)F)cc4)cccc3C(=O)N([C@H](C)CO)C[C@@H]2C)cc1	3.0	-1.0	-9.3	-13.8	-3.5	23.1*
